The species entered for one assay is Bos taurus. Kind of assay: Inhibition of [Fe(2+)]/ascorbate-induced oxidation of bovine heart membranes(antioxidant BHMLO). It is filed as functional. The method, boiled down: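 Bovine heart membranes (KCl-washed, 100000g pellet, 20 mg/mL protein stock in 25 mM HEPES/150 mM NaCl pH 7.4) were preincubated with compound for 30 min at 37 °C. Peroxidation was started with FeCl2/ascorbic acid and run for 15 min at 21 °C. TBARS were developed by heating at 80 °C and read at 540 nm against a malonaldehyde bis(dimethyl acetal) standard curve. IC50 by linear regression.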

A short description of assay [1]: Inhibition of proliferation measured by inhibition of [3H]thymidine incorporation by HMVEC-L cells. In kind it is functional, cell-based, Homo sapiens. The method, boiled down: (§1)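 Human lung microvascular endothelial cells (HMVEC-L, donor, passages 3–9) were grown in EGM-MV to 75–90% confluence. Cells were given compound in fresh medium at 37 °C for 18 h, then pulsed 6 h with [3H]thymidine (2.5 μCi per 200 μL). TCA-precipitated DNA was solubilised in SDS and counted by liquid scintillation. IC50 by linear regression, or % inhibition at the stated concentration.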
In general terms: Incorporation of labelled thymidine or its analogues reports DNA synthesis.

Another assay has as its system HMVEC-L. In words: (§2) Compound was evaluated for in vitro inhibition of proliferation measured by inhibition of [3H]thymidine incorporation by HMVEC-L cells. It is filed as functional. Set-up: concentration or dose not given beside the values. Particulars: Homo sapiens, dose or concentration not given here. The method, boiled down:
as §1

The nature of assay [2]: as §2. It is filed as functional, Homo sapiens. Also on record: concentration or dose not given beside the values. The method, boiled down:
as §1

As a reminder, the IC50 is the concentration needed to halve the response being measured. Consider `COc1ccc2cc(C(C)C(=O)NCCC3(C)CCc4c(C)c(O)c(C)c(C)c4O3)ccc2c1` (stereo not drawn), for which the values for the IC50 (in the assay listed under Bos taurus; in assay [1]) were 4.67 µM and 7.4 µM, respectively.
Broadly, the inhibition is the percentage by which the read-out fell short of the control. VITAMIN E [listing 1 of 2 here] returned an inhibition with HMVEC-L of 22%.
For `COc1ccc2cc(C(C)C(=O)OCCC3(C)CCc4c(C)c(OC(C)=O)c(C)c(C)c4O3)ccc2c1` (stereo not drawn), the IC50 in the assay filed under Bos taurus is 4.5 µM; in assay [1], 11.5 µM.
In the case of `COc1ccc2cc([C@H](C)C(=O)NCC3(C)CCc4c(C)c(OC(C)=O)c(C)c(C)c4O3)ccc2c1` (stereo partly drawn), in assay [1], the IC50 was 4 µM.
On to `COc1ccc2cc([C@@H](C)C(=O)NCC3(C)CCc4c(C)c(O)c(C)c(C)c4O3)ccc2c1` (stereo partly drawn), for which the IC50 in the assay filed under Bos taurus stood at 4.8 µM; in assay [1], 4.5 µM.
On the same counts, the results for `COc1ccc2cc(C(C)C(=O)NCC3(C)CCc4c(C)c(O)c(C)c(C)c4O3)ccc2c1` (stereo not drawn) are 3.99 µM and 4.3 µM.
In the same order, the values of `COc1ccc2cc([C@H](C)C(=O)OCCC3(C)Cc4c(C)c(O)c(C)c(C)c4O3)ccc2c1` (stereo in doubt; 2b) are 5.2 µM and 16.6 µM.
Turning to `COc1ccc2cc(C(C)C(=O)OCC3(C)Cc4c(C)c(O)c(C)c(C)c4O3)ccc2c1` (stereo not drawn), the figures for the IC50 (in the assay listed under Bos taurus; in assay [1]) were 4.83 µM and 7.3 µM, respectively.
On the same counts, the results for `COc1ccc2cc([C@H](C)C(=O)OCC3(C)COc4c(C)c(C)c(O)c(C)c43)ccc2c1` (stereo partly drawn) are 5.2 µM and 19 µM.
A word on the Inhibition: it is the drop in the measured response relative to a control, in per cent. In the assay filed under Bos taurus, `Cc1c(C)c2c(c(C)c1O)CCC(C)(CCO)O2` (stereo not drawn) came in with a 50% inhibitory concentration (IC50) of 3.82 µM. Also, the Inhibition in assay [2] is reported as 30%.
Take `COc1ccc2cc([C@H](C)C(=O)NCC3(C)CCc4c(C)c(O)c(C)c(C)c4O3)ccc2c1` (stereo partly drawn): the half-maximal inhibitory concentration (IC50) in the assay filed under Bos taurus is 2.5 µM; in assay [1], 4.3 µM.
In the case of `COc1ccc2cc(C(C)C(=O)OCC3(C)CCc4c(C)c(O)c(C)c(C)c4O3)ccc2c1` (stereo not drawn), the IC50 amounted to 4.36 µM in the assay listed under Bos taurus and 11.3 µM in assay [1].
On the same counts, the results for `COc1ccc2cc([C@H](C)C(=O)OCCC3(C)Cc4c(C)c(O)c(C)c(C)c4O3)ccc2c1` (stereo in doubt; 2a) are 4.87 µM and 9.1 µM.
The compound `COc1ccc2cc([C@@H](C)C(=O)OCC[C@@]3(C)CCc4c(C)c(O)c(C)c(C)c4O3)ccc2c1` had an IC50 in assay [1] of 22 µM.
For `COc1ccc2cc([C@H](C)C(=O)O)ccc2c1` [NAPROXEN], the IC50 in assay [1] was > 50 µM.
As for `COc1ccc2cc(C(C)C(=O)NCC3(C)CCc4c(C)c(OC(C)=O)c(C)c(C)c4O3)ccc2c1` (stereo not drawn), the IC50 was 1.6 µM in the assay filed under Bos taurus and 3.3 µM in assay [1].
In the same order, the values of `COc1ccc2cc([C@H](C)C(=O)OCCC3(C)CCc4c(C)c(O)c(C)c(C)c4O3)ccc2c1` (stereo partly drawn) are 7.66 µM and 12.9 µM.
The compound `COc1ccc2cc(CC(=O)O)ccc2c1` [6-METHOXY-2-NAPHTHYLACETIC ACID] gave an Inhibition in assay [2] of 5%.
For `COc1ccc2cc([C@H](C)C(=O)OCCC3(C)Cc4c(C)c(O)c(C)c(C)c4O3)ccc2c1` (stereo in doubt; 2c), the IC50 in the assay listed under Bos taurus was 5.1 µM; in assay [1], 16.4 µM.
On the same counts, the results for `COc1ccc2cc(C(C)C(=O)OCCC3(C)CCc4c(C)c(OC)c(C)c(C)c4O3)ccc2c1` (stereo not drawn) are 14000 µM and 25 µM.
In the assay filed under Bos taurus, `Cc1c(C)c2c(c(C)c1O)CCC(C)(C(=O)O)O2` (stereo not drawn) [TROLOX] gave an IC50 of 25.6 µM. For the same compound, the Inhibition in assay [2] is 20%.
In the case of VITAMIN E [listing 2 of 2 here], in the assay listed under Bos taurus, the IC50 was 5170 µM.
Turning to `COc1ccc2cc([C@H](C)COC(=O)CC3(C)CCc4c(C)c(O)c(C)c(C)c4O3)ccc2c1` (stereo partly drawn), the IC50 in the assay listed under Bos taurus is 4.4 µM; in assay [1], 12 µM.
On to `COc1ccc2cc(C(C)C(=O)OCC[C@@]3(C)CCc4c(C)c(O)c(C)c(C)c4O3)ccc2c1` (single isomer, unassigned), for which the IC50 in the assay filed under Bos taurus worked out at 11.6 µM; in assay [1] it was 11.7 µM.
For the compound `COc1ccc2cc(CC(=O)OCCC3(C)CCc4c(C)c(O)c(C)c(C)c4O3)ccc2c1` (stereo not drawn), the IC50 in the assay filed under Bos taurus worked out at 4.5 µM. Further, the Inhibition in assay [2] was 44%.
Turning to `COc1ccc2cc(C(C)C(=O)NCCC3(C)Cc4c(C)c(O)c(C)c(C)c4O3)ccc2c1` (stereo not drawn), the IC50 in the assay filed under Bos taurus turned out to be 5.6 µM; in assay [1], 1.9 µM.
In the same order, the values of `COc1ccc2cc([C@H](C)C(=O)OCC[C@]3(C)CCc4c(C)c(O)c(C)c(C)c4O3)ccc2c1` are 9.6 µM and 16.4 µM.

The record behind these values is ChEMBL document CHEMBL1132417, “Novel esters and amides of nonsteroidal antiinflammatory carboxylic acids as antioxidants and antiproliferative agents” (J Med Chem, 1999).
